Reference: ChEMBL document CHEMBL3352198, “Design, synthesis, biological evaluation of substituted benzofurans as DNA gyraseB inhibitors of Mycobacterium tuberculosis” (Bioorg Med Chem, 2014)
≈ marks a conversion by molar mass, not a printed value. Calls of active or inactive are those of the source. The calls are words filed in the database; no cut-off is given here.

Key:
[1] = Cytotoxicity against mouse RAW264.7 cells assessed as inhibition of cell viability at 100 uM after 48 hrs by MTT assay; type: cell-based; conditions: read-out: INH
Outline: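 RAW 264.7 mouse macrophages, 5 × 10^5 cells per well, exposed to compounds at 37 °C, 5% CO2 for 48 h. MTT added about 4 h before the end, then supernatant removed and DMSO added. Absorbance read at 560 nm against blank, triplicate wells per concentration, result expressed as % inhibition.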

[2] = system: Mycobacterium tuberculosis; assay: Antibacterial activity against Mycobacterium tuberculosis H37Rv after 7 days by microplate alamar blue assay method; type: functional; conditions: 168 h
Outline: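 Mtb H37Rv inoculum taken from fresh LJ medium, resuspended in 7H9-S (7H9, 0.1% casitone, 0.5% glycerol, OADC), adjusted to McFarland No. 1 and diluted 1:20. Two-fold serial drug dilutions in 7H9-S, with growth and sterile controls. Incubated 7 days at 37 °C, alamar blue added, reincubated overnight. MIC taken as lowest concentration preventing the blue-to-pink colour change.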

DNA gyrase subunit B = DNA gyrase subunit B (Mycobacterium smegmatis, UniProt P0C559); assay: Inhibition of 6-His-tagged Mycobacterium smegmatis GyrB expressed in Escherichia coli BL21 (DE3) pLysS cells incubated for 100 mins in presence of ATP by malachite green dye based ATP assay; design: species or system Mycolicibacterium smegmatis
[3] = molecular target: DNA gyrase subunit A/DNA gyrase subunit B (Mycobacterium tuberculosis (strain ATCC 25618 / H37Rv), UniProt P9WG45+P9WG47); assay: Inhibition of Mycobacterium tuberculosis DNA gyrase supercoiling activity using relaxed pBR322 substrate incubated for 30 mins by ethidium bromide staining method
[4] = molecular target: DNA gyrase subunit B (Mycobacterium smegmatis) (UniProt P0C559); conditions: Mycolicibacterium smegmatis
[5] = molecular target: DNA gyrase subunit B (Staphylococcus aureus) (UniProt P0A0K8); assay: Inhibition of Staphylococcus aureus GyrB at 50 uM
[6] = molecular target: DNA gyrase subunit B (Escherichia coli) (UniProt P0AES6); assay: Inhibition of Escherichia coli GyrB at 50 uM

Chain of DNA gyrase subunit A/DNA gyrase subunit B (P9WG45 whole entry): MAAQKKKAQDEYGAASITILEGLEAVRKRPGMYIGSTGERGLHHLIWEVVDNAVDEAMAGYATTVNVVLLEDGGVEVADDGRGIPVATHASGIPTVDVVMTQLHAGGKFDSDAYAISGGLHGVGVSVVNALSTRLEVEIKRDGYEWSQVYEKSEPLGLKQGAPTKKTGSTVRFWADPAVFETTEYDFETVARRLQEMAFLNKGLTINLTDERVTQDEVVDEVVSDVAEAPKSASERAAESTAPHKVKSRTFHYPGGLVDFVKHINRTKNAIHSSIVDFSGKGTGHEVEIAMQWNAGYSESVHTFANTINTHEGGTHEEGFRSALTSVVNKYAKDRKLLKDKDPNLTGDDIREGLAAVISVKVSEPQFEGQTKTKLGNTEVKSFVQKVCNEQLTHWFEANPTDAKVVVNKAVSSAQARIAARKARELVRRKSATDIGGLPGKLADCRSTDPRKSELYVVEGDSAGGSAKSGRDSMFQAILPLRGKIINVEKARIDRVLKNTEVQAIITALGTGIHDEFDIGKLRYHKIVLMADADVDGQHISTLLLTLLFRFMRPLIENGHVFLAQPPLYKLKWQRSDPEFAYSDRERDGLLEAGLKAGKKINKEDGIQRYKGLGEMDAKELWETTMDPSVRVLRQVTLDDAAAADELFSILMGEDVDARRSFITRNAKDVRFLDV
Chain of DNA gyrase subunit A/DNA gyrase subunit B (P9WG47 whole entry): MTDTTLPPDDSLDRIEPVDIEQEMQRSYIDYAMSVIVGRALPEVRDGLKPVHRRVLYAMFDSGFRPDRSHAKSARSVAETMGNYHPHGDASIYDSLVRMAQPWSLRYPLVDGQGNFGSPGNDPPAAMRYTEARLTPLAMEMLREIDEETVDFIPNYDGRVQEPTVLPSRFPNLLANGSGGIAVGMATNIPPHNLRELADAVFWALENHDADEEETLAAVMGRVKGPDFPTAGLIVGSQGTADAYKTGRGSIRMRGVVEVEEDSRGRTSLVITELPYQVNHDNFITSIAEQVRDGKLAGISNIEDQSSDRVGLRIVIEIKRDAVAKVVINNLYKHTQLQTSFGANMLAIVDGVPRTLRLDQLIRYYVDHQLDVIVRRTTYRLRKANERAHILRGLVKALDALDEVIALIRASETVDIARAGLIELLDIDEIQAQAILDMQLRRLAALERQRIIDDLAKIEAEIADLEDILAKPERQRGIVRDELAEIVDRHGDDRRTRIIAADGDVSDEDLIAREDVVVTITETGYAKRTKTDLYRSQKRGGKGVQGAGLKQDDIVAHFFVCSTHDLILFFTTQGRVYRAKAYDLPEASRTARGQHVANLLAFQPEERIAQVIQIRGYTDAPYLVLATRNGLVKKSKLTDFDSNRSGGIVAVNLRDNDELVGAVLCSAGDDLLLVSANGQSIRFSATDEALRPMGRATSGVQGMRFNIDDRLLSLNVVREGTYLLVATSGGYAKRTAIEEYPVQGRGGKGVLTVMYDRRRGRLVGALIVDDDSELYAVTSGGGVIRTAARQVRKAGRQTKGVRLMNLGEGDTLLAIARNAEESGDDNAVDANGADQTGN
Chain of DNA gyrase subunit B (P0C559 whole entry): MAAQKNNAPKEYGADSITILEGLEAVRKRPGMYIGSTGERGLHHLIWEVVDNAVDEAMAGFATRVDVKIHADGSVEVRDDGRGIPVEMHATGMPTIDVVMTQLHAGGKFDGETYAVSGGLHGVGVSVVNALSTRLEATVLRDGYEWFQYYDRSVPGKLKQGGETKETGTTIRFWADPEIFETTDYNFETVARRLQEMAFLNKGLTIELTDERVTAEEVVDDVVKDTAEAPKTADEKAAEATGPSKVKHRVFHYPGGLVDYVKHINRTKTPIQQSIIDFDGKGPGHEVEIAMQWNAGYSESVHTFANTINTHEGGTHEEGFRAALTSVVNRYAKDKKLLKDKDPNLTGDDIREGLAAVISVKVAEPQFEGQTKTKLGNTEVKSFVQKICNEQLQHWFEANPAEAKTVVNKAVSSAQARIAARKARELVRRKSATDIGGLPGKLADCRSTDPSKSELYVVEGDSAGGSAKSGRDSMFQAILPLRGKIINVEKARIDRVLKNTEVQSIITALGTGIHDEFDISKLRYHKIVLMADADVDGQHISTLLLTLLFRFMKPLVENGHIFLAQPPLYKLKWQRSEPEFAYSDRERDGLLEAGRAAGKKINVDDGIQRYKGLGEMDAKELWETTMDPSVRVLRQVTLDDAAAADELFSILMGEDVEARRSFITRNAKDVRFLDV
Chain of DNA gyrase subunit B (Mycobacterium smegmatis) (P0C559 2-675 limits assumed): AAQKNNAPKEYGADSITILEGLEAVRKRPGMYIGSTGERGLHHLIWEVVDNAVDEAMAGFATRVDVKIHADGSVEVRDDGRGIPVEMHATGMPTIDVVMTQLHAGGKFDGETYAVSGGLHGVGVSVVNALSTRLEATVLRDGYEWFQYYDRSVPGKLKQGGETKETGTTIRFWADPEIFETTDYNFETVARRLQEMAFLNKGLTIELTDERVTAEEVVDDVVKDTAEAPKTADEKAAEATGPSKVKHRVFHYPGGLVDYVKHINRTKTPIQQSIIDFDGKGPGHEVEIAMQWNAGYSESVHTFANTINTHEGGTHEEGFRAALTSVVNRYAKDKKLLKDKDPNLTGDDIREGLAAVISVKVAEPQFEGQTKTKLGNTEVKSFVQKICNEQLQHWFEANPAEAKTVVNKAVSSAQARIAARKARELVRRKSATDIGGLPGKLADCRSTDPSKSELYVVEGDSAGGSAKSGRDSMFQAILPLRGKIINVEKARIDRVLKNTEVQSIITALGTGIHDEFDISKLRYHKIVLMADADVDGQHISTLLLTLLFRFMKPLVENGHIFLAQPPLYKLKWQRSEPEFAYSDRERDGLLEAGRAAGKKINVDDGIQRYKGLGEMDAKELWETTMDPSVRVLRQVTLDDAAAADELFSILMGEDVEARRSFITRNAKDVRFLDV
Chain of DNA gyrase subunit B (Staphylococcus aureus) (P0A0K8 2-644 limits assumed): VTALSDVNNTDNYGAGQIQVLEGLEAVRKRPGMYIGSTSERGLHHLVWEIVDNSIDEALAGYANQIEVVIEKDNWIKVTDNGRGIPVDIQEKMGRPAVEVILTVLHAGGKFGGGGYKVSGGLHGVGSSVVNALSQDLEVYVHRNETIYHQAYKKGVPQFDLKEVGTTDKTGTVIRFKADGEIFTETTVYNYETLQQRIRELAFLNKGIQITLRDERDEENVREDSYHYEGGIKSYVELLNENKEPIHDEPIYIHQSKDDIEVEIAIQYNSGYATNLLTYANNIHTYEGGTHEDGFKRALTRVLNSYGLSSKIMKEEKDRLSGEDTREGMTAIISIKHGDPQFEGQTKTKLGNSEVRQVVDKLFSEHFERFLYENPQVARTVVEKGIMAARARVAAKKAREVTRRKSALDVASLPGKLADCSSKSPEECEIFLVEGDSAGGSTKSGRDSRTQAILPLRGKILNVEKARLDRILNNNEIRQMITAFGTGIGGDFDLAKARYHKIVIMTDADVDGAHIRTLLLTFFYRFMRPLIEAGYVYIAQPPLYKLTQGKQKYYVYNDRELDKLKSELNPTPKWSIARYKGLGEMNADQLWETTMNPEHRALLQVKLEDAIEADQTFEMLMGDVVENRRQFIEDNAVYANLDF

SMILES | cytotoxicity at 48 h, 100 µM [1] [%] | MIC [2] [µM] | IC50 (DNA gyrase subunit B) [µM] | IC50 [3] [µM] | ΔTm [4] [°C] | inhibition [5] | inhibition [6]
CCOC(=O)c1cc2cc(N3CCN(C(=O)c4ccc(C(F)(F)F)cc4)CC3)ccc2o1 | 3.5 | 54 (≈ 24.1 µg/mL) | 52.1 | 45.1 |  |  | 
CCOC(=O)c1cc2cc(N3CCN(C(=O)Cc4ccc(OC)cc4)CC3)ccc2o1 | 7.39 | 18.2 (≈ 7.68 µg/mL) | 10.2 | 7.4 |  |  | 
CCOC(=O)c1cc2cc(N3CCN(C(=O)c4c(Cl)cccc4Cl)CC3)ccc2o1 | 6.98 | 10 (≈ 4.49 µg/mL) | 10.7 | 3.1 |  |  | 
CCOC(=O)c1cc2cc(N3CCN(C(=O)c4nccnc4Cl)CC3)ccc2o1 | 30.1 | 13.9 (≈ 5.77 µg/mL) | 12.7 | 3.12 |  |  | 
CCOC(=O)c1cc2cc(N3CCN(C(=O)c4ccccc4C(F)(F)F)CC3)ccc2o1 | 14 | 38.4 (≈ 17.2 µg/mL) | 36.9 | 26.3 |  |  | 
CCOC(=O)c1cc2cc(N3CCN(C(=O)c4ccccc4OC(F)(F)F)CC3)ccc2o1 | 27 | 30.2 (≈ 14 µg/mL) | 29.2 | 15.6 |  |  | 
CCOC(=O)c1cc2cc(N3CCN(C(=O)c4c(F)cc(OC)cc4F)CC3)ccc2o1 | 7.03 | 25.4 (≈ 11.3 µg/mL) | 24.2 | 9.8 |  |  | 
CCOC(=O)c1cc2cc(N3CCN(C(=O)Cc4ccc(F)cc4)CC3)ccc2o1 | 30.4 | 40.2 (≈ 16.5 µg/mL) | 38.4 | 26.9 |  |  | 
CCOC(=O)c1cc2cc(N3CCN(C(=O)c4c(F)cccc4F)CC3)ccc2o1 | 7.54 | 11.6 (≈ 4.81 µg/mL) | 6.21 | 2.9 |  |  | 
CC[C@@H](CO)NCCN[C@@H](CC)CO [ETHAMBUTOL] |  | 9.84 (≈ 2.01 µg/mL) |  |  |  |  | 
CCOC(=O)c1cc2cc(N3CCN(C(=O)COc4ccccc4)CC3)ccc2o1 | 7.65 | 9.35 (≈ 3.82 µg/mL) | 3.97 | 1.14 |  |  | 
CCOC(=O)c1cc2cc(N3CCN(C(=O)Cc4ccc(Cl)cc4)CC3)ccc2o1 | 29.2 | 20.2 (≈ 8.63 µg/mL) | 14.5 | 8.9 |  |  | 
CCOC(=O)c1cc2cc(N3CCN(C(=O)c4ncccc4C(F)(F)F)CC3)ccc2o1 | 14 | 26.7 (≈ 11.9 µg/mL) | 23.4 | 7.81 |  |  | 
CCOC(=O)c1cc2cc(N3CCN(C(=O)C4CCN(C(=O)OC(C)(C)C)CC4)CC3)ccc2o1 | 3.21 | 9.18 (≈ 4.46 µg/mL) | 3.2 | 0.81 | 2.7 | inactive | inactive
CCOC(=O)c1cc2cc(N3CCN(C(=O)c4cccnc4Cl)CC3)ccc2o1 | 7.55 | 11 (≈ 4.54 µg/mL) | 7.94 | 1.5 |  |  | 
CCOC(=O)c1cc2cc(N3CCN(C(=O)c4ccc(C5CCOCC5)cc4)CC3)ccc2o1 | 6.75 | 9.8 (≈ 4.53 µg/mL) | 6.7 | 0.91 |  |  | 

SMILES | cytotoxicity at 48 h, 100 µM [1] [%] | MIC [2] [µM] | IC50 (DNA gyrase subunit B) [µM] | IC50 [3] [µM] | ΔTm [4] [°C] | inhibition [5] | inhibition [6]
CCOC(=O)c1cc2cc(N3CCN(C(=O)c4cccc5ccccc45)CC3)ccc2o1 | 3.64 | 13.2 (≈ 5.64 µg/mL) | 9.08 | 3.6 |  |  | 
NNC(=O)c1ccncc1 [ISONIAZID] |  | 0.66 (≈ 0.0905 µg/mL) |  |  |  |  | 
COc1c(N2C[C@@H]3CCCN[C@@H]3C2)c(F)cc2c(=O)c(C(=O)O)cn(C3CC3)c12 [MOXIFLOXACIN] |  | 8.6 (≈ 3.45 µg/mL) | > 50 |  |  |  | 
CCOC(=O)c1cc2cc(N3CCN(C(=O)CC(C)C)CC3)ccc2o1 | 8.71 | 32.1 (≈ 11.5 µg/mL) | 41.1 | 29.1 |  |  | 
CCOC(=O)c1cc2cc(N3CCN(C(=O)c4ccco4)CC3)ccc2o1 | 17 | 43.6 (≈ 16.1 µg/mL) | 37.3 | 24.4 |  |  | 
CCOC(=O)c1cc2cc(N3CCN(C(=O)c4cccc(OC)c4)CC3)ccc2o1 | 15.3 | 9.67 (≈ 3.95 µg/mL) | 5.01 | 2.52 |  |  | 
CCOC(=O)c1cc2cc(N3CCN(C(=O)C4Cc5ccccc5N4)CC3)ccc2o1 (stereo unspecified) | 29.8 | 9.23 (≈ 3.87 µg/mL) | 3.89 | 0.84 |  |  | 
CCOC(=O)c1cc2cc(N3CCN(C(=O)Cc4ccccc4)CC3)ccc2o1 | 15.1 | 12.3 (≈ 4.84 µg/mL) | 9.2 | 6.81 |  |  | 
CCOC(=O)c1cc2cc(N3CCN(C(=O)Cc4ccc(Br)cc4)CC3)ccc2o1 | 53 | 19.8 (≈ 9.33 µg/mL) | 16.6 | 5.2 |  |  | 
CCOC(=O)c1cc2cc(N3CCN(C(=O)Cc4c(F)cc(F)cc4F)CC3)ccc2o1 | 14 | 17.1 (≈ 7.61 µg/mL) | 12.4 | 6.1 |  |  | 
CO[C@@H]1[C@@H](OC(N)=O)[C@@H](O)[C@H](Oc2ccc3c(O)c(NC(=O)c4ccc(O)c(CC=C(C)C)c4)c(=O)oc3c2C)OC1(C)C [NOVOBIOCIN] | 19.4 | > 200 |  |  |  |  | 
CCOC(=O)c1cc2cc(N3CCN(C(=O)CC4CCCCC4)CC3)ccc2o1 | 31.4 | 38.4 (≈ 15.3 µg/mL) | 36.3 | 25.2 |  |  | 
CCOC(=O)c1sc(-c2ccccc2)nc1N1CCC(NCc2ccc(F)cc2)CC1 |  | 28.4 (≈ 12.5 µg/mL) |  |  |  |  | 
CC1COc2c(N3CCN(C)CC3)c(F)cc3c(=O)c(C(=O)O)cn1c23 (stereo unspecified) [OFLOXACIN] |  | 2.16 (≈ 0.781 µg/mL) |  |  |  |  | 
CCOC(=O)c1cc2cc(N3CCN(C(=O)CCc4ccc(F)cc4)CC3)ccc2o1 | 14.7 | 9.57 (≈ 4.06 µg/mL) | 6.14 | 3.13 |  |  | 
